Test results published in ChEMBL document CHEMBL3627702, “Navigating CYP1A Induction and Arylhydrocarbon Receptor Agonism in Drug Discovery. A Case History with S1P1 Agonists” (J Med Chem, 2015).
One block for each compound: values may come before it.

Key:
CYP1A1 [1] = experiment: Induction of CYP1A1 mRNA expression in Sprague-Dawley rat hepatic microsomes at 15 mg/kg, po QD for 4 days relative to control; assay type: ADME, organism-based, Liver; details: read-out: FC
Method in brief: (§1)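 Male CD rats (226–325 g, n = 3) were dosed by oral gavage once daily for 4 days as a 1% w/v aqueous methylcellulose suspension (3–6 mg/mL, 5 mL/kg). At the end of the study, a left lateral liver lobe section was placed in RNALater and homogenised in TRIzol. RNA was purified, DNase-treated and converted to cDNA, and Cyp1a1 was read on low-density TaqMan arrays.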

[2] = Cmax in Sprague-Dawley rat at 15 mg/kg, po QD measured on day 1; assay type: ADME, organism-based; design: dose 15 mg/kg, route oral; details: in vivo
Method in brief: (§2)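 Male CD rats (226−325 g), n = 3, given the compound once daily by oral gavage for 4 days. Vehicle was 1% (w/v) methylcellulose aq suspension at 3−6 mg/mL, dosed at 5 mL/kg (target 15−30 mg/kg). Tail vein blood was taken on days 1 and 4 up to 24 h postdose. Blood was diluted 1:1 with water, extracted by acetonitrile protein precipitation and analysed by LC−MS/MS against calibration standards in diluted blood.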

Rattus norvegicus [3] = experiment: Dose normalized AUC in Sprague-Dawley rat at 15 mg/kg, po QD measured on day 1; assay type: ADME, organism-based; details: in vivo; method in brief: as §2
[4] = Cmax in Sprague-Dawley rat at 15 mg/kg, po QD measured on day 4; assay type: ADME, organism-based; design: dose 15 mg/kg, route oral; details: in vivo; method in brief: as §2
Rattus norvegicus [5] = experiment: Dose normalized AUC in Sprague-Dawley rat at 15 mg/kg, po QD measured on day 4; assay type: ADME, organism-based; details: in vivo; method in brief: as §2
CYP1A2 [6] = experiment: Induction of CYP1A2 mRNA expression in Sprague-Dawley rat hepatic microsomes at 15 mg/kg, po QD for 4 days relative to control; assay type: ADME, organism-based, Liver; details: read-out: FC
[7] = Lipophilicity, log D of the compound at pH 7.4; assay type: physicochemical; details: buffer
[8] = Dissociation constant, pKa of the compound; assay type: physicochemical
[9] = AUC in Sprague-Dawley rat at 15 mg/kg, po QD measured on day 1; assay type: ADME, organism-based; details: in vivo; method in brief: as §2
[10] = AUC in Sprague-Dawley rat at 15 mg/kg, po QD measured on day 4; assay type: ADME, organism-based; details: in vivo; method in brief: as §2
CYP1A2 [11] = experiment: Induction of CYP1A2 mRNA expression in Sprague-Dawley rat hepatic microsomes at 30 mg/kg, po QD for 4 days relative to control; assay type: ADME, organism-based, Liver; details: read-out: FC
Rattus norvegicus [12] = experiment: Dose normalized AUC in Sprague-Dawley rat at 30 mg/kg, po QD measured on day 1; assay type: ADME, organism-based; details: in vivo; method in brief: as §2
Rattus norvegicus [13] = experiment: Dose normalized AUC in Sprague-Dawley rat at 30 mg/kg, po QD measured on day 4; assay type: ADME, organism-based; details: in vivo; method in brief: as §2
[14] = AUC in Sprague-Dawley rat at 30 mg/kg, po QD measured on day 1; assay type: ADME, organism-based; details: in vivo; method in brief: as §2
CYP1A1 [15] = experiment: Induction of CYP1A1 mRNA expression in Sprague-Dawley rat hepatic microsomes at 30 mg/kg, po QD for 4 days relative to control; assay type: ADME, organism-based, Liver; details: read-out: FC; method in brief: as §1
[16] = AUC in Sprague-Dawley rat at 30 mg/kg, po QD measured on day 4; assay type: ADME, organism-based; details: in vivo; method in brief: as §2
[17] = Cmax in Sprague-Dawley rat at 30 mg/kg, po QD measured on day 1; assay type: ADME, organism-based; design: dose 30 mg/kg, route oral; details: in vivo; method in brief: as §2
[18] = Oral bioavailability in CD rat at 3 mg/kg; assay type: ADME, organism-based; details: in vivo
Method in brief: (§3)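 Male CD rats cannulated in the femoral and jugular veins, n = 3, crossover design. Day 1: 1 h iv infusion at 1 mg/kg (0.2 mg/mL in ≤5% DMSO/≥95% 10% Kleptose in saline, 5 mL/kg/h). Day 2: oral gavage at 3 mg/kg (0.6 mg/mL in 1% methylcellulose, 5 mL/kg). Blood assayed by LC–MS/MS after acetonitrile precipitation.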

[19] = Cmax in Sprague-Dawley rat at 30 mg/kg, po QD measured on day 4; assay type: ADME, organism-based; design: dose 30 mg/kg, route oral; details: in vivo; method in brief: as §2
[20] = AUC in Sprague-Dawley rat at 25 mg/kg, po QD measured on day 4; assay type: ADME, organism-based; details: in vivo; method in brief: as §2
[21] = Blood clearance in CD rat at 1 mg/kg, iv; assay type: ADME, organism-based
Method in brief: (§4)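 Male CD rats carried femoral vein (dosing) and jugular vein (sampling) cannulae and recovered at least 2 days. They received a 1 h iv infusion at 5 mL kg−1 h−1, target 1 mg/kg, at 0.2 mg/mL in DMSO/10% Kleptose in saline (≤5%:≥95%). pH was adjusted to 8.0 if needed and the solution filtered. Definitive studies used n = 3 in crossover; others used single animals.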

Rattus norvegicus [22] = experiment: Dose normalized AUC in Sprague-Dawley rat at 25 mg/kg, po QD measured on day 1; assay type: ADME, organism-based; details: in vivo; method in brief: as §2
[23] = Half life in CD rat at 1 mg/kg, iv; assay type: ADME, organism-based; details: in vivo; method in brief: as §4
[24] = Cmax in Sprague-Dawley rat at 25 mg/kg, po QD measured on day 1; assay type: ADME, organism-based; design: dose 25 mg/kg, route oral; details: in vivo; method in brief: as §2
Rattus norvegicus [25] = experiment: Dose normalized AUC in Sprague-Dawley rat at 25 mg/kg, po QD measured on day 4; assay type: ADME, organism-based; details: in vivo; method in brief: as §2
[26] = Volume of distribution at steady state in CD rat at 1 mg/kg, iv; assay type: ADME, organism-based; details: in vivo, read-out: Vdss; method in brief: as §3
[27] = AUC in Sprague-Dawley rat at 25 mg/kg, po QD measured on day 1; assay type: ADME, organism-based; details: in vivo; method in brief: as §2
CYP1A2 [28] = experiment: Induction of CYP1A2 mRNA expression in Sprague-Dawley rat hepatic microsomes at 25 mg/kg, po QD for 4 days relative to control; assay type: ADME, organism-based, Liver; details: read-out: FC
[29] = Cmax in Sprague-Dawley rat at 25 mg/kg, po QD measured on day 4; assay type: ADME, organism-based; design: dose 25 mg/kg, route oral; details: in vivo; method in brief: as §2
CYP1A1 [30] = experiment: Induction of CYP1A1 mRNA expression in Sprague-Dawley rat hepatic microsomes at 25 mg/kg, po QD for 4 days relative to control; assay type: ADME, organism-based, Liver; details: read-out: FC; method in brief: as §1

fold induction at 96 h (CYP1A1 [1]): 1.6
Cmax [2]: 900 ng/mL
AUC/dose (Rattus norvegicus [3]): 48 kg·min/L
Cmax [4]: 940 ng/mL
AUC/dose (Rattus norvegicus [5]): 56 kg·min/L
fold induction at 96 h (CYP1A2 [6]): 2
logD [7]: 2.58
pKa [8]: 7.3
AUC [9]: 12100 ng·h/mL
AUC [10]: 13900 ng·h/mL
Structure (SMILES): CC(C)Oc1ccc(-c2nc(-c3cccc4c3CCN(C(CO)CO)C4)no2)cc1C#N

fold induction at 96 h (CYP1A2 [11]): 7.3
AUC/dose (Rattus norvegicus [12]): 48 kg·min/L
AUC/dose (Rattus norvegicus [13]): 59 kg·min/L
AUC [14]: 23000 ng·h/mL
fold induction at 96 h (CYP1A1 [15]): 604
AUC [16]: 23100 ng·h/mL
Cmax [17]: 1600 ng/mL
bioavailability [18]: 68%
logD [7]: 2.78
Cmax [19]: 1380 ng/mL
Structure (SMILES): CC(C)Oc1ccc(-c2nc(-c3ccc4c(c3)CCN(C(CO)CO)CC4)no2)cc1C#N

AUC [20]: 12600 ng·h/mL
clearance [21]: 54 mL/min/kg
AUC/dose (Rattus norvegicus [22]): 22 kg·min/L
half-life [23]: 1 h
Cmax [24]: 870 ng/mL
AUC/dose (Rattus norvegicus [25]): 30 kg·min/L
Vd [26]: 4 L/kg
AUC [27]: 8840 ng·h/mL
fold induction at 96 h (CYP1A2 [28]): 2
bioavailability [18]: 69%
logD [7]: 2.86
Cmax [29]: 1140 ng/mL
fold induction at 96 h (CYP1A1 [30]): 40
pKa [8]: 6.3
Structure (SMILES): Cc1c(-c2noc(-c3ccc(OC(C)C)c(C#N)c3)n2)ccc2c1OCCN(C(CO)CO)C2
